Data as given in ChEMBL document CHEMBL1125745, “Unsaturated and carbocyclic nucleoside analogues: synthesis, antitumor, and antiviral activity” (J Med Chem, 1991).

Tests used:
[1] = Cytotoxicity was evaluated against CO9 solid tumor of mouse at 500 ug/disk.; type: functional
Summary of the method: (§1)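 Disk zone assay: analogue dilutions on 6.5 mm paper disks were placed on dishes with a 0.8% agar bottom layer and a 0.44% soft-agar top layer of tumor cells (≤1 × 10^5/plate) in Fishers-CMRL-1066 with 12% horse serum. Plates were incubated 6-10 days and the inhibition zone was measured by microscope; 200 zone units = 6 mm.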

L1210 [2] = test: Compound were evaluated for inhibition of macromolecular synthesis in murine leukemia L1210 cells at 1 hour against Protein; type: functional, Mus musculus; design: scale not given: the % may be the effect or the level left
L1210 [3] = test: Compound were evaluated for inhibition of macromolecular synthesis in murine leukemia L1210 cells at 4 hour against Protein; type: functional, Mus musculus; design: scale not given: the % may be the effect or the level left
L1210 [4] = test: Compound were evaluated for inhibition of macromolecular synthesis in murine leukemia L1210 cells at 4 hour against RNA.; type: functional, Mus musculus; design: scale not given: the % may be the effect or the level left
L1210 [5] = test: Compounds were evaluated for inhibition of macromolecular synthesis in murine leukemia L1210 cells at 1 hour against DNA.; type: functional, Mus musculus; design: scale not given: the % may be the effect or the level left
L1210 [6] = test: Compound were evaluated for inhibition of macromolecular synthesis in murine leukemia L1210 cells at 4 hour against DNA.; type: functional, Mus musculus; design: scale not given: the % may be the effect or the level left
L1210 [7] = test: Compounds were evaluated for inhibition of macromolecular synthesis in murine leukemia L1210 cells at 1 hour against RNA.; type: functional, Mus musculus; design: scale not given: the % may be the effect or the level left
L1210 [8] = test: Cytotoxicity was evaluated against L1210 leukemia cell line at 500 ug/disk.; type: functional, Mus musculus; summary of the method: as §1
[9] = Cytotoxicity was evaluated against low malignancy line at 500 ug/disk.; type: functional; summary of the method: as §1
L1210 [10] = test: Inhibitory activity against murine leukemia L1210 cells; type: functional, cell-based; settings: Mus musculus
Homo sapiens [11] = species: Homo sapiens; test: Cytotoxicity was evaluated against PO1 human solid tumor at 500 ug/disk.; type: functional; summary of the method: as §1
Homo sapiens [12] = species: Homo sapiens; test: Cytotoxicity was evaluated against C116 human solid tumor at 1000 ug/disk.; type: functional; summary of the method: as §1
MC-38 = test: Cytotoxicity was evaluated against C38 solid tumor of mouse at 1000 ug/disk.; type: functional; summary of the method: as §1
Mus musculus [13] = species: Mus musculus; test: (§2) Cytotoxicity was evaluated against low malignancy line at 1000 ug/disk.; type: functional; summary of the method: as §1
L1210 [14] = test: (§3) Compound was evaluated for inhibition of macromolecular synthesis in murine leukemia L1210 cells at 4 hour against DNA.; type: functional, Mus musculus; design: scale not given: the % may be the effect or the level left
L1210 [15] = test: (§4) Compound was evaluated for inhibition of macromolecular synthesis in murine leukemia L1210 cells at 4 hour against Protein; type: functional, Mus musculus; design: scale not given: the % may be the effect or the level left
L1210 [16] = test: (§5) Compound was evaluated for inhibition of macromolecular synthesis in murine leukemia L1210 cells at 4 hour against RNA.; type: functional, Mus musculus; design: scale not given: the % may be the effect or the level left
L1210 [17] = test: Cytotoxicity was evaluated against L1210 leukemia cell line at 1000 ug/disk.; type: functional, Mus musculus; summary of the method: as §1
Mus musculus [18] = species: Mus musculus; test: Concentration that reduces Friend murine leukemia virus titer by 50%; type: functional, organism-based
Summary of the method: (§6)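 SC-1 cells (1 × 10^4/well) were pretreated with polybrene, infected 2 h at 37 °C with F-MuLV or R-MuLV in EMEM-5 with 8 µg/mL polybrene, washed, and refed with analogue for 72 h. They were then UV-irradiated and overlaid with XC cells (2 × 10^5) for 48 h, fixed and stained with crystal violet. Multinucleated cells were counted and EC50 was taken by linear regression versus untreated cultures.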

[19] = Inhibition of incorporation of labeled precursor into macromolecules of noninfected SC-1 cells with the compound at a concentration 300 uM determined against leucine.; type: functional
Summary of the method: (§7)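 SC-1 cells seeded in 24-well trays at 1 × 10^4 cells/mL, incubated overnight at 37 °C, then exposed to analogue for 72 h at 37 °C. Labeled thymidine (2.5 µCi), [3H-5,6]uridine or [3H-4,5]leucine was added. After 4 h, cells were washed with cold PBS, lysed in 1% SDS/0.01 M EDTA/0.01 M Tris pH 7.7, and lysates were dried on GF/B filters. Result given as % of untreated incorporation.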

[20] = Inhibition of incorporation of labeled precursor into macromolecules of noninfected SC-1 cells with the compound at a concentration 300 uM determined against thymidine; type: functional; summary of the method: as §7
[21] = Inhibition of incorporation of labeled precursor into macromolecules of noninfected SC-1 cells with the compound at a concentration 300 uM determined against uridine.; type: functional; summary of the method: as §7
[22] = Inhibition of incorporation of labeled precursor into macromolecules of noninfected SC-1 cells with the compound at a concentration 100 uM determined against leucine.; type: functional
Summary of the method: (§8)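 Noninfected SC-1 cells were incubated with analogue as in the cytotoxicity setup, and [3H]thymidine, [3H]uridine or [3H]leucine was added. After 4 h, wells were washed with ice-cold PBS and cells were lysed in 1% SDS, 0.01 M EDTA, 0.01 M Tris pH 7.7. Lysates were dried on glass-fiber filters, and label is expressed as percent of incorporation in untreated cells.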

[23] = Inhibition of incorporation of labeled precursor into macromolecules of noninfected SC-1 cells with the compound at a concentration 100 uM determined against thymidine; type: functional; summary of the method: as §8
[24] = Inhibition of incorporation of labeled precursor into macromolecules of noninfected SC-1 cells with the compound at a concentration 100 uM determined against uridine.; type: functional; summary of the method: as §8
Mus musculus [25] = species: Mus musculus; test: Cytotoxicity was evaluated; type: functional
Summary of the method: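 SC-1 cells (1 × 10^4 cells/mL) were seeded, incubated overnight at 37 °C, refed with EMEM-10 and given diluted analogue in triplicate for 72 h at 37 °C. Cells were trypsinized and counted in a Coulter counter. The mean of three wells gave percent of control count, and IC50 was calculated by linear regression.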

Mus musculus [26] = species: Mus musculus; test: Concentration that reduces Rauscher murine leukemia virus titer by 50%; type: functional, organism-based; summary of the method: as §6
Mus musculus [27] = species: Mus musculus; test: Selectivity index which is the ratio of IC50 to EC50 of R-MuLV.; type: functional
[28] = Selectivity index is the ratio of IC50 to EC50 of F-MuLV.; type: functional
Homo sapiens [29] = species: Homo sapiens; test: Cytotoxicity was evaluated against C116 human solid tumor at 250 ug/disk.; type: functional; summary of the method: as §1
[30] = Cytotoxicity was evaluated against low malignancy line at 250 ug/disk.; type: functional; summary of the method: as §1
L1210 [31] = test: (§9) Compound was evaluated for inhibition of macromolecular synthesis in murine leukemia L1210 cells at 1 hour against DNA.; type: functional, Mus musculus; design: scale not given: the % may be the effect or the level left
L1210 [32] = test: (§10) Compound was evaluated for inhibition of macromolecular synthesis in murine leukemia L1210 cells at 1 hour against Protein; type: functional, Mus musculus; design: scale not given: the % may be the effect or the level left
L1210 [33] = test: (§11) Compound was evaluated for inhibition of macromolecular synthesis in murine leukemia L1210 cells at 1 hour against RNA.; type: functional, Mus musculus; design: scale not given: the % may be the effect or the level left
L1210 [34] = test: Cytotoxicity was evaluated against L1210 leukemia cell line at 250 ug/disk.; type: functional, Mus musculus; summary of the method: as §1
Homo sapiens [35] = species: Homo sapiens; test: Cytotoxicity was evaluated against PO1 human solid tumor at 250 ug/disk.; type: functional; summary of the method: as §1
PO3 = test: Cytotoxicity was evaluated against PO3 cell line at 250 ug/disk.; type: functional, Mus musculus; summary of the method: as §1
Nucleic Acid [36] = test: as §9; type: functional, cell-based; design: scale not given: the % may be the effect or the level left; settings: Mus musculus
Nucleic Acid [37] = test: as §3; type: functional, cell-based; design: scale not given: the % may be the effect or the level left; settings: Mus musculus
Nucleic Acid [38] = test: Compound was evaluated for inhibition of macromolecular synthesis in murine leukemia L1210 cells at 8 hour against DNA.; type: functional, cell-based; design: scale not given: the % may be the effect or the level left; settings: Mus musculus
[39] = as §2; type: functional; summary of the method: as §1
Mus musculus [40] = species: Mus musculus; test: as §10; type: functional; design: scale not given: the % may be the effect or the level left
Mus musculus [41] = species: Mus musculus; test: as §4; type: functional; design: scale not given: the % may be the effect or the level left
Mus musculus [42] = species: Mus musculus; test: Compound was evaluated for inhibition of macromolecular synthesis in murine leukemia L1210 cells at 8 hour against Protein; type: functional; design: scale not given: the % may be the effect or the level left
Nucleic Acid [43] = test: Compound was evaluated for inhibition of macromolecular synthesis in murine leukemia L1210 cells at 8 hour against RNA.; type: functional, cell-based; design: scale not given: the % may be the effect or the level left; settings: Mus musculus
Nucleic Acid [44] = test: as §11; type: functional, cell-based; design: scale not given: the % may be the effect or the level left; settings: Mus musculus
Nucleic Acid [45] = test: as §5; type: functional, cell-based; design: scale not given: the % may be the effect or the level left; settings: Mus musculus

Nc1ccn(C/C=C\CCl)c(=O)n1
Cytotoxicity [1]: 410
Control (L1210 [2]): 100%
Control (L1210 [3]): 100%
Control (L1210 [4]): 100%
Control (L1210 [5]): 80%
Control (L1210 [6]): 67%
Control (L1210 [7]): 100%
Cytotoxicity (L1210 [8]): 640
Cytotoxicity [9]: 450
IC50 (L1210 [10]): 10 µM
Cytotoxicity (Homo sapiens [11]): 640

Cc1cn(C2C=CCO2)c(=O)[nH]c1=O (stereo unspecified)
Cytotoxicity (Homo sapiens [12]): 260
Cytotoxicity (MC-38): 430
Cytotoxicity (Mus musculus [13]): 500
Control (L1210 [14]): 10%
Control (L1210 [15]): 90%
Control (L1210 [16]): 50%
Cytotoxicity (L1210 [17]): 410
IC50 (L1210 [10]): 50 µM

Nc1ncnc2c1ncn2C1C(O)C(O)C(CO)C1O (stereo unspecified)
EC50 (Mus musculus [18]): 67.3 µM
Precursor inhibition [19]: 53%
Precursor inhibition [20]: 110%
Precursor inhibition [21]: 29%
Precursor inhibition [22]: 99%
Precursor inhibition [23]: 115%
Precursor inhibition [24]: 56%
IC50 (Mus musculus [25]): 281 µM
EC50 (Mus musculus [26]): 25 µM
SI (Mus musculus [27]): 9.1
SI [28]: 3.4

Nc1ccn(C2C=CCO2)c(=O)n1 (stereo unspecified)
Cytotoxicity (Homo sapiens [29]): 450
Cytotoxicity [30]: 400
Control (L1210 [31]): 85%
Control (L1210 [32]): 100%
Control (L1210 [33]): 100%
Control (L1210 [14]): 55%
Control (L1210 [15]): 50%
Control (L1210 [16]): 85%
Cytotoxicity (L1210 [34]): 500
IC50 (L1210 [10]): 28 µM
Cytotoxicity (Homo sapiens [35]): 600
Cytotoxicity (PO3): 500

Oc1nccc(NCC#CCCl)n1
Cytotoxicity (Homo sapiens [12]): 660
Cytotoxicity (MC-38): 720
Control (Nucleic Acid [36]): 60%
Control (Nucleic Acid [37]): 35%
Control (Nucleic Acid [38]): 5%
Cytotoxicity [39]: 600
Cytotoxicity (L1210 [17]): 530
Control (Mus musculus [40]): 85%
Control (Mus musculus [41]): 70%
Control (Mus musculus [42]): 55%
IC50 (L1210 [10]): 20 µM
Control (Nucleic Acid [43]): 18%
Control (Nucleic Acid [44]): 75%
Control (Nucleic Acid [45]): 60%
